The series deals with MS2 coat protein. Kind of series: apparent Kd, MS2 coat protein; higher = weaker binding; RNA-MaP array. The method, boiled down: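 Apparent Kd is the median of per-cluster binding-curve fits for designed RNAs transcribed from sequenced DNA templates on an Illumina sequencing chip. The RNAs were incubated at room temperature with fluorescently labeled MS2 coat protein at 1.5 nM to 3 μM, with or without input ligand, and designs measured on fewer than 10 clusters were excluded.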

[1] abbreviates: designed as: OFF switch for flavin mononucleotide, no ligand.
Setting [2] is: ligand present: flavin mononucleotide, designed as: OFF switch for flavin mononucleotide.
The mark [3] stands for this setting: designed as: ON switch for flavin mononucleotide, no ligand.
[4] abbreviates: ligand present: flavin mononucleotide, designed as: ON switch for flavin mononucleotide.
[5] abbreviates: designed as: ON switch for theophylline, no ligand.
Where [6] appears, read: ligand present: theophylline, designed as: ON switch for theophylline.

The term apparent Kd denotes the concentration giving half-maximal binding under the conditions of the assay. Turning to “GAUGGUGUCAAGGAUAUUCCUAGCGGCUCGUUCGAAGAAGGUGAUACAUGAGGAUCACCCAUGUCCCUCCAUUU”, the “apparent Kd” value under setting [1] was found to be 18.2 nM and the “apparent Kd” value under setting [2] was found to be 16.9 nM.

For the sequence “GGAUACAGGAUAGGAUAUUCUGGGCCUUACAUGAGGAUCACCCAUGUGGAUUUUAUAUAUAGCCGGAAGAAGGAUCAACAGGUG”, the “apparent Kd” value by setting is: under setting [1], 11.8 nM; under setting [2], 9.21 nM.

For the sequence “CCAGCUAAAGGAUAUACUGCCGGUGUUAUGUAAUAAUUGCAACAUGAGGAUCACCCAUGUAGAAGGUAAGUGAA”, the “apparent Kd” value runs as follows: under setting [1], 11 nM; under setting [2], 9.45 nM.

As to “UAAAUUGAAGGAUAUACAUGAGGAUCACCCAUGUAAGAAAUACAUGAAAAUAACAACAGUAGAAGGUCAAAACU”, the “apparent Kd” value was found to be 15.9 nM under setting [1] and 12.7 nM under setting [2].

Take “ACGAAUGGUUCAACAUGAGGAUCACCCAUGUGAUCUUCCAUUCAGGAUAUGUGUAGUAGAUCUCAACAGAAGGGAAUAAAAUAG”: the “apparent Kd” value was determined as 35.8 nM under setting [1] and 38.7 nM under setting [2].

Take “CCGAUGAUGAUAGGAUAUCUAGGAGUUAAGACGCCGUCUACAUGAGGAUCACCCAUGUUUCGAUUAGAGAAGGAUCGGGAUUCG”: the “apparent Kd” value came to 13.1 nM under setting [3] and 7.13 nM under setting [4].

Regarding “AACAUGAGGAUCACCCAUGUACACUCAAUUCGGUAUCGCUGCAAGGAUAUUCGCGUUGGAUACAUGAAGAAGGUGCCCGUACCG”, the “apparent Kd” value by setting is: under setting [3], 92 nM; under setting [4], 12.5 nM.

On to “GUAUUGUAAGGAUAUAGUAGGCCAGUACGAAGGCUUGAGCACUAGAAGGUACAUGAGGAUCACCCAUGUGGUGG”, for which the “apparent Kd” value is 401 nM under setting [1] and 146 nM under setting [2].

As for “GAAUUUCGGAAGAAGGGACUCGAUCAGUUCAGGUCAGGAUAUUCACAUGAGGAUCACCCAUGUCCAUCAGCAUGACGUUUCCAC”, the “apparent Kd” value was found to be 10.9 nM under setting [1] and 14.7 nM under setting [2].

Consider “GGCCUCACAUGAGGAUCACCCAUGUUACUACUUGUUCGAUUGGAGGAUAUCUCUAGAAUUUACUGAGAGAAGGCCAAUAUGGGA”, for which the “apparent Kd” value stood at 236 nM under setting [1] and 191 nM under setting [2].

With “AUAACGACUUCAGGAUAUCUAAUAUGGCCUAUAUGCUGAAAACAUGAGGAUCACCCAUGUCAAGGAGAGAAGGGAAGACAAACA”, the “apparent Kd” value is, setting by setting: under setting [1], 13.3 nM; under setting [2], 10.2 nM.

Turning to “ACCAUGUGACAGGAUAUGUUUCUCUCAAUAAACACAGAAGGGUCUACAUGAGGAUCACCCAUGUGUAUUCUACC”, the “apparent Kd” value reads like this: under setting [1], 72.6 nM; under setting [2], 64.3 nM.

For “AGCUGGGCUGAGAAGGCGUAUCGCUGUUAAGUGACAUGAGGAUCACCCAUGUAAUUACGAGGCUACGAGGAUAUCAACUAUGGA”, the “apparent Kd” value runs as follows: under setting [3], 35.1 nM; under setting [4], 15.5 nM.

On to “AGGCACCAGAGAGGAUAUUAGGACAGCGAACAUGAGGAUCACCCAUGUAUGUUUGUUAGGCGAGCUAAGAAGGCUCCACGGGUU”, for which the “apparent Kd” value was determined as 6.9 nM under setting [1] and 6.73 nM under setting [2].

For the sequence “AUUAGGCGGCAGAAGGCCCAUACCCGGACAUGAGGAUCACCCAUGUACUCGUUUCGCCAUAUCAGGGAGGAUAUGCCAACAACU”, the “apparent Kd” value amounted to 17.5 nM under setting [1] and 15.8 nM under setting [2].

For “CUGUACAUGAGGAUCACCCAUGUUAGACCAGCUUAAAAUAUAAGAAGGUUGAGGGCUUGACCAACAAAGGAUAUUAUGUGACCA”, the “apparent Kd” value came out at 27.7 nM under setting [3] and 18.1 nM under setting [4].

For “UCGACAUGAGGAUCACCCAUGUGCCUCGGAUGUCGUUAGAGUGAGGAUAUGUCACACCAAAACGUACAGAAGGCACUUAUUAGA”, the “apparent Kd” value reads like this: under setting [1], 296 nM; under setting [2], 267 nM.

Turning to “CUUGUGCUGACGGCCGCCACUUUAUGGGAGUCCUGUUCUGAUUGAUACAUGAGGAUCACCCAUGUAAGGACCGGGUCGUACCAUA”, the “apparent Kd” value (designed as: OFF switch for tryptophan, no ligand) was found to be 18 nM and the “apparent Kd” value (ligand present: tryptophan, designed as: OFF switch for tryptophan) was determined as 22.3 nM.

Turning to “AACUAAAACGAUAGUCGACAUGAGGAUCACCCAUGUACAAAACAGGAUAUAAGAUUACCGGUGUGUAAGAAGGGUUUGCUAUCA”, the “apparent Kd” value is, setting by setting: under setting [3], 15.2 nM; under setting [4], 12.6 nM.

For “AAUAGAGCACUAGGAUAUGUUUCGUGUGCAGGUGGACAUGAGGAUCACCCAUGUAUAUGUUCAAGACAGAAGGAGACAGAUGAA”, the “apparent Kd” value reads like this: under setting [1], 59.2 nM; under setting [2], 38.4 nM.

For the sequence “CGACAUUAGUAGAAGGAGGAGUAGCGAUAGAGCCUAGGAUAUACGAACAAAUACAUGAGGAUCACCCAUGUUGACGAUCCAUCA”, the “apparent Kd” value is, setting by setting: under setting [1], 49 nM; under setting [2], 45.8 nM.

Take “CGCUAAGAGCGGCACCUCCACAUGAGGAUCACCCAUGUUUGAAGAAGGCCAAUUUACGUAAGACUGGAGGAUAUUCAGGAGAGU”: the “apparent Kd” value reads like this: under setting [3], 10.1 nM; under setting [4], 5.9 nM.

For the sequence “UGACCACAUGAGGAUCACCCAUGUCAGGAUAUAGGUACACUGGUACAGCCUUUUCGGCCUAGAAGGGACUCUCU”, the “apparent Kd” value is, setting by setting: under setting [1], 9.09 nM; under setting [2], 8.42 nM.

As to “UAUAGUUAAAAGGAUAUCGAAAACAAGCGUAAACGAGAAGGUUUAACAUGAGGAUCACCCAUGUAAGGAGAUGG”, the “apparent Kd” value came to 58.4 nM under setting [1] and 139 nM under setting [2].

Take “UGGAAUGUGCAAGGAUAUUGGCGGUGUGGAAUAGAAUCACUCGAACAUGAGGAUCACCCAUGUUGCAAGAAGGUGCGGGAACGA”: the “apparent Kd” value under setting [1] worked out at 38.2 nM and the “apparent Kd” value under setting [2] came out at 33.5 nM.

“CUCAAGUAAGGAUAUAUUCACGCUCGUAAUUAGUGUCGCGCAUAGAAGGUACAUGAGGAUCACCCAUGUCAUGU”: the “apparent Kd” value under setting [2] is 18.4 nM.

In the case of “UUAUGUCGGUAGGAUAUUAGACGUGGUUAUACGUAAGAAGGACCAACAUGAGGAUCACCCAUGUGAGAUAGUUC”, the “apparent Kd” value under setting [1] was determined as 14.4 nM and the “apparent Kd” value under setting [2] worked out at 24.7 nM.

For the sequence “UCCGUUGUAGGAUAUACAUGAGGAUCACCCAUGUAAUGUGGGCAAUUAUAAACUUACUGUAGAAGGACAGAGUG”, the “apparent Kd” value is, setting by setting: under setting [1], 493 nM; under setting [2], 555 nM.

With “CCUUGUGUGAAGGAUAUAGGUUUAUGUUUCUGUCUAGAAGGUCACACAUGAGGAUCACCCAUGUAUAUCCUAGA”, the “apparent Kd” value turned out to be 18.3 nM under setting [1] and 51.6 nM under setting [2].

In the case of “AGGUGUCCAGGAGGAUAUGAUUGCAACACGCCCUCAGAAGGCCUUAUAUACAAAGCAUACAUGAGGAUCACCCAUGUAAUUGGA”, the “apparent Kd” value under setting [3] was 8.74 nM and the “apparent Kd” value under setting [4] came out at 9.11 nM.

In the case of “UGGCCGUAGAAGAAGGAGGACACCGUUUUGUCACGGACAUGAGGAUCACCCAUGUAGAUAAUUGCCUAGGAUAUUCGCUCAUUU”, the “apparent Kd” value is, setting by setting: under setting [3], 15.9 nM; under setting [4], 7.52 nM.

As for “UCGCCGCUGGAGACAUGAGGAUCACCCAUGUGGUCUUUCGUAAGAAGGUGCCUAUAGAACUUUUGCAAGGAUAUUACGCCGGAG”, the “apparent Kd” value under setting [1] came out at 217 nM and the “apparent Kd” value under setting [2] was 113 nM.

Take “AGCGACAUGAGGAUCACCCAUGUACAUUCCCGAGGACCGGUACGGCCGCCACUCGAUGGAAGUGGUAGCAGCUUGGAUGGGCCUA”: the “apparent Kd” value is, setting by setting: (designed as: ON switch for tryptophan, no ligand) 15.7 nM; (ligand present: tryptophan, designed as: ON switch for tryptophan) 26.7 nM.

In the case of “AAUGGAGUCGAGAAGGCAGCGACCCACUAAACCUGAGGAUAUCGUCUCCGAAAAUGGGUGGGUGUACAUGAGGAUCACCCAUGU”, the “apparent Kd” value is, setting by setting: under setting [1], 95.2 nM; under setting [2], 122 nM.

As for “CGUAUAGCAGGAUAUUGCAGCCGGCACAUGAGGAUCACCCAUGUCGAUGGUCCGCCAUAGCAAGAAGGGCUAGUAG”, the “apparent Kd” value under setting [1] was 85.7 nM and the “apparent Kd” value under setting [2] came to 57.1 nM.

In the case of “GUGUCUUGGGAGGAUAUCCACUUCACGUCAUAUGGAGAAGGCCCGACAUGAGGAUCACCCAUGUGGUAACUGGC”, the “apparent Kd” value reads like this: under setting [1], 25.7 nM; under setting [2], 28.7 nM.

Take “GUGGCACUCCUAGGAUAUUCACCUUGCGUAGAAAGACAUGAGGAUCACCCAUGUGUCUCUUAUUUGAAGAAGGAGGAACCUCGG”: the “apparent Kd” value is, setting by setting: under setting [3], 12.7 nM; under setting [4], 13 nM.

As for “GAUUUUAGUGAAGGAUAUACAAACAACAUGAGGAUCACCCAUGUCUGGAAUGAUCGCAGGGCCCGGUAGAAGGUCAUCAGAAAG”, the “apparent Kd” value under setting [1] amounted to 31.1 nM and the “apparent Kd” value under setting [2] was found to be 24 nM.

“CUAGUGUGAGGAUAUGAGUCAACCUUUUAGUUCUAAGGAGAUCAGAAGGCACAUGAGGAUCACCCAUGUCAGAA”: the “apparent Kd” value by setting is: under setting [1], 33.4 nM; under setting [2], 84 nM.

Regarding “UCAGCACAUGAGGAUCACCCAUGUCGUGAUACCAGCCUGUGCGAAGGCCCUUGGCAGCACAGUCCCGAUUUGCUUAUAUGCACUU”, the “apparent Kd” value runs as follows: under setting [5], 35.7 nM; under setting [6], 36.9 nM.

As to “CAUGGAUAAGGAUAUACAUGAGGAUCACCCAUGUAUAGAAGGAUACAAAGAUAAGAAUGUAGAAGGUAUUGGUU”, the “apparent Kd” value runs as follows: under setting [1], 9.75 nM; under setting [2], 8.44 nM.

For “UCCAGCAACGAGAAGGUACACAUGAGGAUCACCCAUGUCCGUUGACCGUCUCCAUGGGCGAUGGGUAAGGAUAUCGGGCAGAUG”, the “apparent Kd” value runs as follows: under setting [3], 68.9 nM; under setting [4], 49.4 nM.

“AUCGCGACCCAGAAGGGAAGUCGGUGAAGCGGUUCAGGAUAUGGGCAGAGGACAUGAGGAUCACCCAUGUGCAUGUAUUCGGCA”: the “apparent Kd” value by setting is: under setting [3], 17.2 nM; under setting [4], 13.7 nM.

Turning to “UCGGCUUCCCAAGGAUAUGAGGUGCUUAUCGACAUGAGGAUCACCCAUGUAAAACUAGCUGCCAUUCAGAAGGUGGACACGCGC”, the “apparent Kd” value under setting [3] worked out at 17 nM and the “apparent Kd” value under setting [4] turned out to be 7.78 nM.

In the case of “CUUACACAUGAGGAUCACCCAUGUCAUGAUACCAGCCAAUACACUGGCCCUUGGCAGCAUCUCAGCCUCAGCUACAUUGACUGAC”, the “apparent Kd” value reads like this: under setting [5], 19.9 nM; under setting [6], 27.1 nM.

Turning to “GUACUGCAGUUAGGAUAUACCGGAGGAUUAUACACCUACUAACAUGAGGAUCACCCAUGUCUCUCGUAGAAGGAACAUAUUAGC”, the “apparent Kd” value is 20.9 nM under setting [3] and 16.5 nM under setting [4].

With “CGGGAACGAUAUGAUACCAGCCUGCGAAAGAAUGCUUAGUACAUGAGGAUCACCCAUGUAGGCCCUUGGCAGCAUCGACUCAAGU”, the “apparent Kd” value (designed as: OFF switch for theophylline, no ligand) turned out to be 14.8 nM and the “apparent Kd” value (ligand present: theophylline, designed as: OFF switch for theophylline) worked out at 19.7 nM.
